# Measurements taken from ChEMBL document CHEMBL1131588, “A novel class of orally active non-peptide bradykinin B2 receptor antagonists. 2. Overcoming the species difference between guinea pig and man” (J Med Chem, 1998).
# Columns and labels:
# B2 bradykinin receptor [1] = molecular target: T1, B2 bradykinin receptor (Homo sapiens, UniProt P30411); test: Concentration required to inhibit specific binding of [3H]BK at 1.2 nM to A-431 cells (human epidermoid carcinoma) which express Bradykinin receptor B2 by 50%.; type: cell-based
# T1 sequence (P30411 whole entry): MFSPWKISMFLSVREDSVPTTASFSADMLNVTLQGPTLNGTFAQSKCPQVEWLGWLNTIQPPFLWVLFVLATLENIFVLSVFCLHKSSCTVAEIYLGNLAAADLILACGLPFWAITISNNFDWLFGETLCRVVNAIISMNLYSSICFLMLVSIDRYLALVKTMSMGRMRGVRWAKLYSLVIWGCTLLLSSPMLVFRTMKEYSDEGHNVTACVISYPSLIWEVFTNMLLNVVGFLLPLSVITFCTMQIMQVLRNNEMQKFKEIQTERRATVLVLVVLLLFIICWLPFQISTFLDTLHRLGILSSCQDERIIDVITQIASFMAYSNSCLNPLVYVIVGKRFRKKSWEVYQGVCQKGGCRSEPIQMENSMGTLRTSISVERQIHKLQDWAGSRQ
# B2 bradykinin receptor [2] = molecular target: T2, B2 bradykinin receptor (Cavia porcellus, UniProt O70526); test: Concentration required to inhibit specific binding of [3H]BK at 0.06 nM to Bradykinin receptor B2 in guinea pig ileum membrane preparations by 50%.; type: cell membranes
# T2 sequence (O70526 whole entry): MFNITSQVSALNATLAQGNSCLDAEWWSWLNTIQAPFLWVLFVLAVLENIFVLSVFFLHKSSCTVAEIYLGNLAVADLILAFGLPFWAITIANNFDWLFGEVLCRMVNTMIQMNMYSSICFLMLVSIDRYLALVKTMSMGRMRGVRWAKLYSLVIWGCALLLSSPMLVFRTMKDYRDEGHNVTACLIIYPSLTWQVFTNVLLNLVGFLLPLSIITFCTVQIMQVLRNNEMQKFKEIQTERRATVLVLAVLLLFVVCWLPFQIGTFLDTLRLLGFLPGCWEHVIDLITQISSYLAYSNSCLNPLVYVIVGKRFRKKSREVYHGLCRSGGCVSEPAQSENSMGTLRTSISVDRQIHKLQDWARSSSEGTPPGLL
# Procedure, shortened: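 Guinea pig ileal membranes (100000g pellet, pH 6.8 TES buffer with phenanthroline, bacitracin, DTT, captopril, 0.1% BSA), 0.2 mg protein/mL, incubated with 0.06 nM [3H]BK and compounds 60 min at room temperature; final DMSO below 3%. Filtration on glass fiber filters, scintillation counting; nonspecific binding with 1 µM BK. Three experiments in duplicate.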
# Cavia porcellus [3] = test: Compound tested in vivo for inhibition of Bradykinin induced Bronchoconstriction in anaesthetized guinea pig.(P<0.01); % Inhibition at 1 mg/kg. p.o.; type: functional; conditions: route oral
# Procedure, shortened: (§1)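 Male Hartley guinea pigs (470-750 g), fasted overnight, anesthetized with pentobarbital 30 mg/kg ip, cannulated (trachea, jugular vein, esophagus), ventilated 10 mL/kg at 60 breaths/min; alcuronium 0.5 mg/kg iv, propranolol 10 mg/kg sc. BK 5 µg/kg iv; peak rise in insufflation pressure (modified Konzett-Rössler).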
# Cavia porcellus [4] = test: Compound tested in vivo for inhibition of Bradykinin induced Bronchoconstriction in anaesthetized guinea pig.(P<0.001);% Inhibition at 3.2 mg/Kg p,o.; type: functional; procedure, shortened: as §1
# Cavia porcellus [5] = test: Compound tested in vivo for inhibition of Bradykinin induced Bronchoconstriction in anaesthetized guinea pig.(P<0.001); % Inhibition at 3.2 mg/Kg p,o.; type: functional; procedure, shortened: as §1
# Cavia porcellus [6] = test: Compound tested in vivo for inhibition of Bradykinin induced Bronchoconstriction in anaesthetized guinea pig.(P<0.01); % Inhibition at 1 mg/Kg p,o.; type: functional; procedure, shortened: as §1
# Cavia porcellus [7] = test: Compound tested in vivo for inhibition of Bradykinin induced Bronchoconstriction in anaesthetized guinea pig.(P<0.001); % Inhibition at 1 mg/Kg p,o.; type: functional; procedure, shortened: as §1
# Cavia porcellus [8] = test: Compound tested in vivo for inhibition of Bradykinin induced Bronchoconstriction in anaesthetized guinea pig.(P<0.05); % Inhibition at 1 mg/Kg p,o.; type: functional; procedure, shortened: as §1
# Cavia porcellus [9] = test: Compound tested in vivo for inhibition of Bradykinin induced Bronchoconstriction in anaesthetized guinea pig.(P<0.01); % Inhibition at 3.2 mg/Kg p,o.; type: functional; procedure, shortened: as §1
# Cavia porcellus [10] = test: Compound tested in vivo for inhibition of Bradykinin induced Bronchoconstriction in anaesthetized guinea pig.(P<0.01); % Inhibition at 3.2 mg/kg p.o.; type: functional; conditions: route oral; procedure, shortened: as §1
# Cavia porcellus [11] = test: Compound tested in vivo for inhibition of Bradykinin induced Bronchoconstriction in anaesthetized guinea pig.(P<0.05); % Inhibition at 3.2 mg/Kg p,o.; type: functional; conditions: in the assay text read “0.32 mg/Kg” for “3.2 mg/Kg”; procedure, shortened: as §1
# Cavia porcellus [12] = test: Compound tested in vivo for inhibition of Bradykinin induced Bronchoconstriction in anaesthetized guinea pig; % Inhibition at 1 mg/Kg p,o.; type: functional; procedure, shortened: as §1
# Cavia porcellus [13] = test: Compound tested in vivo for inhibition of Bradykinin induced Bronchoconstriction in anaesthetized guinea pig; % Inhibition at 3.2 mg/Kg p,o.; type: functional; procedure, shortened: as §1
Structure (SMILES),IC50 (B2 bradykinin receptor [1]) [nM],IC50 (B2 bradykinin receptor [2]) [nM],Inhibition (Cavia porcellus [6]) [%],other results
Cc1nc2c(OCc3c(Cl)ccc(N(C)C(=O)CNC(=O)COc4ccccc4)c3Cl)cccn2c1Br,510,4.2,–,–
Cc1nc2c(OCc3c(Cl)ccc(N(C)C(=O)CNC(=O)Nc4cccc(C(=O)O)c4)c3Cl)cccn2c1Br,5200,63,–,–
Cc1nc2c(OCc3c(Cl)ccc(N(C)C(=O)CNC(=O)CCCc4ccccc4)c3Cl)cccn2c1Br,480,8.9,–,–
Cc1nc2c(OCc3c(Cl)ccc(N(C)C(=O)CNC(=O)CCc4ccccc4)c3Cl)cccn2c1Br,350,1.4,–,–
COCC(=O)Nc1cccc(NC(=O)NCC(=O)N(C)c2ccc(Cl)c(COc3cccn4c(Br)c(C)nc34)c2Cl)c1,75,2.7,–,–
Cc1nc2c(OCc3c(Cl)ccc(N(C)C(=O)CNC(=O)NC(=O)c4ccccc4)c3Cl)cccn2c1Br,510,340,–,–
Cc1nc2c(OCc3c(Cl)ccc(N(C)C(=O)CNC(=O)Nc4cccc(N)c4)c3Cl)cccn2c1Br,> 1000,15,–,–
CCCC(=O)NCC(=O)N(C)c1ccc(Cl)c(COc2cccn3c(Br)c(C)nc23)c1Cl,610,–,–,inhibition in vivo at 1 mg/kg (Cavia porcellus [3]): 52.7%
Cc1nc2c(OCc3c(Cl)ccc(N(C)C(=O)CNC(=O)CN(C)C)c3Cl)cccn2c1Br,830,–,–,Inhibition (Cavia porcellus [4]): 92.8%; inhibition in vivo at 1 mg/kg (Cavia porcellus [3]): 72.4%
CCNC(=O)NCC(=O)N(C)c1ccc(Cl)c(COc2cccn3c(Br)c(C)nc23)c1Cl,3000,–,–,Inhibition (Cavia porcellus [5]): 78.1%; inhibition in vivo at 1 mg/kg (Cavia porcellus [3]): 57.2%
Cc1ccccc1NC(=O)NCC(=O)N(C)c1ccc(Cl)c(COc2cccn3c(Br)c(C)nc23)c1Cl,150,83,–,–
CCCCCC(=O)NCC(=O)N(C)c1ccc(Cl)c(COc2cccn3c(Br)c(C)nc23)c1Cl,240,5.6,–,–
CCOC(=O)c1cccc(NC(=O)NCC(=O)N(C)c2ccc(Cl)c(COc3cccn4c(Br)c(C)nc34)c2Cl)c1,150,2.2,–,–
Cc1nc2c(OCc3c(Cl)ccc(N(C)C(=O)CNC(=O)/C=C/c4ccc(NS(C)(=O)=O)cc4)c3Cl)cccn2c1Br,4.8,3.9,–,–
CC(=O)N(C)c1ccc(/C=C/C(=O)NCC(=O)N(C)c2ccc(Cl)c(COc3cccn4c(Br)c(C)nc34)c2Cl)cc1.Cl,16,1.1,84.3,–
CNC(=O)c1ccc(/C=C/C(=O)NCC(=O)N(C)c2ccc(Cl)c(COc3cccn4c(Br)c(C)nc34)c2Cl)cc1.Cl,1.5,0.5,–,Inhibition (Cavia porcellus [7]): 53.2%
Cc1nc2c(OCc3c(Cl)ccc(N(C)C(=O)CNC(=O)/C=C/c4ccc(C(=O)N(C)C)nc4)c3Cl)cccn2c1Br.Cl.Cl,3.7,0.44,92.4,–
Cc1nc2c(OCc3c(Cl)ccc(N(C)C(=O)CNC(=O)/C=C/c4ccc(N5CCCC5=O)cc4)c3Cl)cccn2c1Br.Cl,4.1,0.59,82,–
CC(=O)Nc1ccc(/C=C/C(=O)NCC(=O)N(C)c2ccc(Cl)c(COc3cccn4c(Br)c(C)nc34)c2Cl)cn1.Cl.Cl,2.4,0.38,–,Inhibition (Cavia porcellus [8]): 76.4%

Structure (SMILES),IC50 (B2 bradykinin receptor [1]) [nM],IC50 (B2 bradykinin receptor [2]) [nM],Inhibition (Cavia porcellus [6]) [%],other results
Cc1ccc(NC(=O)NCC(=O)N(C)c2ccc(Cl)c(COc3cccn4c(Br)c(C)nc34)c2Cl)cc1.Cl,260,12,–,Inhibition (Cavia porcellus [9]): 35%
COc1cccc(NC(=O)NCC(=O)N(C)c2ccc(Cl)c(COc3cccn4c(Br)c(C)nc34)c2Cl)c1.Cl,200,2.3,0,–
Cc1cccc(NC(=O)NCC(=O)N(C)c2ccc(Cl)c(COc3cccn4c(Br)c(C)nc34)c2Cl)c1,140,2.7,–,inhibition in vivo at 3.2 mg/kg (Cavia porcellus [10]): 27.4%
COCCNC(=O)c1cccc(NC(=O)NCC(=O)N(C)c2ccc(Cl)c(COc3cccn4c(Br)c(C)nc34)c2Cl)c1.Cl,20,0.79,16.1,–
Cc1nc2c(OCc3c(Cl)ccc(N(C)C(=O)CNC(=O)/C=C\c4ccccc4)c3Cl)cccn2c1Br,120,0.78,–,inhibition in vivo at 1 mg/kg (Cavia porcellus [3]): 0%
Cc1nc2c(OCc3c(Cl)ccc(N(C)C(=O)CNC(=O)/C=C/c4ccc(C(=O)N(C)C)cc4)c3Cl)cccn2c1Br.Cl,1.4,0.66,86.7,Inhibition (Cavia porcellus [11]): 74.8%
CC(=O)c1cccc(NC(=O)NCC(=O)N(C)c2ccc(Cl)c(COc3cccn4c(Br)c(C)nc34)c2Cl)c1.Cl,61,0.79,24.9,–
CC(=O)Nc1ccc(/C=C/C(=O)NCC(=O)N(C)c2ccc(Cl)c(COc3cccn4c(Br)c(C)nc34)c2Cl)cc1.Cl,1.6,0.55,–,Inhibition (Cavia porcellus [12]): 20.7%
Cc1nc2c(OCc3c(Cl)ccc(N(C)C(=O)CNC(=O)Nc4cccc(C(=O)N(C)C)c4)c3Cl)cccn2c1Br.Cl,20,0.76,23.2,–
Cc1nc2c(OCc3c(Cl)ccc(N(C)C(=O)CNC(=O)Cc4ccccc4)c3Cl)cccn2c1Br.Cl,670,5.3,–,Inhibition (Cavia porcellus [13]): 19.8%
Cc1nc2c(OCc3c(Cl)ccc(N(C)C(=O)CNC(=O)NCc4ccccc4)c3Cl)cccn2c1Br.Cl,570,11,–,Inhibition (Cavia porcellus [13]): 24.1%
Cc1nc2c(OCc3c(Cl)ccc(N(C)C(=O)CNC(=O)Nc4cccc([N+](=O)[O-])c4)c3Cl)cccn2c1Br,180,4.2,–,inhibition in vivo at 1 mg/kg (Cavia porcellus [3]): 13.6%
CNC(=O)c1ccc(/C=C/C(=O)NCC(=O)N(C)c2ccc(Cl)c(COc3cccn4c(Br)c(C)nc34)c2Cl)cn1.Cl.Cl,9.1,0.36,89.4,–
CNC(=O)Nc1ccc(/C=C/C(=O)NCC(=O)N(C)c2ccc(Cl)c(COc3cccn4c(Br)c(C)nc34)c2Cl)cc1.Cl,2.6,0.89,18.8,–
Cc1nc2c(OCc3c(Cl)ccc(N(C)C(=O)CNC(=O)Nc4cccc(C#N)c4)c3Cl)cccn2c1Br.Cl,190,1.4,4.7,–
Cc1nc2c(OCc3c(Cl)ccc(N(C)C(=O)CNC(=O)Nc4cccc(Cl)c4)c3Cl)cccn2c1Br.Cl,1900,3.8,14.5,–
CC(=O)NCC(=O)N(C)c1ccc(Cl)c(COc2cccn3c(Br)c(C)nc23)c1Cl.Cl,4100,–,–,Inhibition (Cavia porcellus [5]): 94.2%; inhibition in vivo at 1 mg/kg (Cavia porcellus [3]): 62.3%
Cc1nc2c(OCc3c(Cl)ccc(N(C)C(=O)CNC(=O)Nc4ccccc4)c3Cl)cccn2c1Br,150,1.4,–,–
NC(N)=NCCC[C@@H](N)C(=O)N[C@@H](CCCN=C(N)N)C(=O)N1CCC[C@H]1C(=O)N1C[C@H](O)C[C@H]1C(=O)NCC(=O)N[C@@H](Cc1cccs1)C(=O)N[C@@H](CO)C(=O)N1Cc2ccccc2C[C@@H]1C(=O)N1[C@H](C(=O)N[C@@H](CCCN=C(N)N)C(=O)O)C[C@@H]2CCCC[C@@H]21 [ICATIBANT],–,0.09,–,–
